Broadly, the viability is a per cent measure of how many cells are alive, often set against a control. A lower viability goes with a greater loss of cells.

The test system of data set [1] is TNF-α/NF-κB signaling pathway. It counts as cell-based. As to conditions: NRK52E.
The test system of data set [2] is NRK52E cells. It counts as cell-based.
In data set [3] the test system is C57BL/6 mice with renal injury induced by aristolochic acid exposure. The data set is described as follows: AAN mouse model: body weight, kidney coefficient, HE/PAS histopathology. It counts as in vivo. An outline of the steps:
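Male SPF C57BL/6 mice (6 weeks, 18–20 g) were acclimated for 1 week, then split into 5 groups (n = 6). Dosing was intragastric for 28 days, with vehicle 0.5% CMC. AAI 10 mg/kg/day was given at 13:00, and LYC 5 or 20 mg/kg/day at 08:00. Mice were killed 24 h after the last dose. Kidney coefficient = kidney/body weight. Kidney sections were stained with HE, PAS and Masson and scored for histopathology and tubular injury.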

For data set [4] the test system is unchanged. It counts as in vivo.
The test system of data set [5] is Nrf2-HO-1 antioxidant pathway. It counts as cell-based. As to conditions: NRK52E.
Data set [6] is classed as in vivo, SD rats. An outline of the steps:
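Male SD rats (8 weeks, 200 ± 20 g) were acclimated for 1 week. Each rat got one intragastric dose of AAI, alone or with lycopene; controls were n = 6. Three rats were killed at each time point: 0.25, 0.5, 1, 2, 4, 8, 12, 24 and 48 h. Kidney (0.3–1 g) was homogenized in normal saline at 1:3 (w:v), and AAI was measured by HPLC.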

Data set [7] concerns C57BL/6 mice with renal injury induced by aristolochic acid exposure. Kind of data set: Renal function, kidney injury markers and oxidative stress markers in AAN mice. It counts as in vivo. Particulars: for Cr and BUN levels in the serum: mice. Summed up:
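C57BL/6 AAN model: AAI 10 mg/kg/day intragastric for 28 days, with LYC 5 or 20 mg/kg/day given separately. Blood was taken 24 h after the last dose and centrifuged at room temperature for serum. Serum creatinine and BUN were measured with commercial kits, and serum KIM-1 and NGAL by ELISA. MDA, SOD, T-AOC and GSH-PX were measured with commercial kits.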

Data set [8] in a line: NRK52E cytotoxicity. Particulars: rat, NRK52E renal tubular epithelial cells. It counts as cell-based. Summed up: (§1)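 NRK52E rat tubular epithelial cells were seeded at 8000 cells/well. Treatment was 24 h with AAI (0–80 μM) or LYC (0–40 μM), or AAI 40 μM with LYC 5 or 10 μM; drug went in by medium change at 40–50% density. CCK-8 (10% in serum-free DMEM) was added for 2 h at 37 °C and A450 read. Viability % = (OD sample − OD blank)/(OD control − OD blank) × 100. Morphology and confluence were viewed by light microscopy.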

Data set [9] relates to NRK52E cells. The data set is described as follows: NRK52E cytotoxicity. It counts as cell-based. As to conditions: NRK52E. An outline of the steps:
as §1

The nature of data set [10]: Aristolochic lactam. It counts as in vivo. As to conditions: rats, after oral gavage of AAI.
Data set [11] relates to Nrf2 antioxidant system, NF-κB signaling pathway and apoptosis-related genes in kidney. Kind of data set: Nrf2 system, NF-κB pathway and apoptosis gene expression in kidneys of AAN mice. It counts as in vivo, C57BL/6 mice.
For data set [12] the following is noted: oral gavage of lycopene; ref Previous studies; cited from earlier work.
Data set [13] is described as follows: HPLC determination of lycopene content in rat kidney after oral gavage. It counts as in vivo, SD rats. Particulars: rats. An outline of the steps: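 Rats (male SD) got one intragastric dose of AAI plus lycopene, and three were killed per time point (0.25–48 h). For each sample, 0.5 g kidney was homogenized with 1 ml saline. Protein in 100 μL homogenate was precipitated with 100 μL absolute ethanol, then 200 μL n-hexane (0.01% BHT) was added. HPLC used a C18 column (150 × 4.6 mm, 5 μm) with methanol:acetonitrile:dichloromethane 50:33:17, detection at 472 nm, 25 °C.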

The mark [14] stands for this setting: mice, AAN group (AAI 10 mg/kg/day, 28 days).

Each structure is given as a SMILES string. Read-outs that look alike come from different tables or passages of the source.

Take `COc1cccc2c1cc([N+](=O)[O-])c1c(C(=O)O)cc3c(c12)OCO3` [AAI, Aristolochic acid A]: the “expression of NF-κB-p65, TNF-α, and IL-6” value in data set [1] (AAI group vs control) is “increased”. In addition, the NF-κB-P65 nuclear expression entry in data set [1] (AAI group, immunofluorescence) is reported as “significantly increased”. For the same compound, the “number of apoptotic cells (early and late)” value in [2] (AAI group vs control, flow cytometry) is listed as “significantly increased”. Further, the “contents of CR and BUN in the serum (preliminary experiment)” value in data set [3] (mice, AAI 10 mg/kg/day, vs normal control) is recorded as “significantly increased”. Besides, the body weight result in data set [3] (setting [14]) is on record as “significantly reduced”. In addition, in data set [3] (setting [14]), the “scores of renal histopathology and tubular injury” value is recorded as “significantly increased”. Also, the renal index result in data set [3] (mice, AAN group (AAI 10 mg/kg/day, 28 days) vs control) was “significantly lower”. Further, the “renal interstitium fibrosis (MASSON staining)” value in data set [4] (mice, AAN group vs control) was “severely fibrotic”. In [4] (model mice vs control), the “expression of IL-12 in the kidneys” value is given as “decreased”. Further, the “expression of TNF-α, IL-6, IL-10 in the kidneys” value in data set [4] (model mice vs control) is listed as “increased”. In addition, in data set [5] (AAI exposure vs control), the “expression of Nrf2, Keap-1, HO-1, NQO1, GSH-PX, and SOD” value is on record as “decreased”. In data set [5] (AAI group vs control), the “content of ROS” value is given as “increased”. Besides, the “AA-I contents in kidney” value in data set [6] (rats, Group AAI + LYC, 15min after intragastric administration) is given as 0; in data set [6] (rats, Group AAI + LYC, 30min), 7.955 ± 0.8107; in data set [6] (rats, Group AAI + LYC, 1h), 0; in data set [6] (rats, Group AAI + LYC, 2h), 1.516 ± 0.1493; in data set [6] (rats, Group AAI + LYC, 4h) it was 0; in [6] (rats, Group AAI + LYC, 8h) it was 0. Besides, the “AA-I contents in kidney” value is listed as 0 in data set [6] (rats, Group AAI + LYC, 12h); 0 in [6] (rats, Group AAI + LYC, 24h); 0 in [6] (rats, Group AAI + LYC, 48h); 0 in [6] (rats, Group AAI, 15min after intragastric administration); 8.546 ± 1.478 in data set [6] (rats, Group AAI, 30min); 0 in data set [6] (rats, Group AAI, 1h). Further, the “AA-I contents in kidney” value in data set [6] (rats, Group AAI, 2h) is recorded as 1.616 ± 0.04743; in data set [6] (rats, Group AAI, 4h), 0; in data set [6] (rats, Group AAI, 8h), 0; in [6] (rats, Group AAI, 12h), 0; in data set [6] (rats, Group AAI, 24h), 0; in data set [6] (rats, Group AAI, 48h), 0. The “time after feeding at which AAI has been metabolized completely in the kidney” value in data set [6] (rats, oral gavage of AAI) is recorded as 2 h. In data set [7] (AAN group vs control), the “Cr and BUN levels in the serum” value is “significantly higher”. The same compound had a viability at 24 h, 40 μM in data set [8] of 60%. In addition, the “degree of cell fusion” value in data set [9] (AAI group, light microscopy) is “about 50%”.
As for `CC(=O)O[C@@H]1CC[C@@]2(C)[C@@H](CC[C@]3(C)[C@@H]2C(=O)C=C2[C@@H]4[C@@H](C)[C@H](C)CC[C@]4(C)CC[C@]23C)[C@@]1(C)C(=O)O` [AKBA, Acetyl-11-keto-β-boswellic acid], in data set [1] (AKBA 40 μM, AAI 40 μM), the “expression of Bcl-2” value is “increased” and the “expression of NF-κB, TNF-α, Bax, Cleaved-Caspase3” value is on record as “decreased”. In data set [5] (AKBA 40 μM, AAI 40 μM), the “content of ROS in the cells” value is “decreased” and the “expression of Nrf2, keap-1, HO-1, NQO1” value was “increased”.
As to `COc1cccc2c1cc1c3c(cc4c(c32)OCO4)C(=O)N1` [ALI, Aristolochic lactam], in data set [10], the “accumulation of ALI in the kidney after 2 h” value is reported as “no accumulation”.
As to `CC(C)=CCC/C(C)=C/C=C/C(C)=C/C=C/C(C)=C/C=C/C=C(C)/C=C/C=C(C)/C=C/C=C(\C)CCC=C(C)C` [Lycopene], the “expression of NF-κB-p65, TNF-α, IL-6, IL-10, IL-1β, IκB and IL-12 in the kidney” value in [11] (LYC intervention) is “reversed the expression of these genes in a dose-dependent manner”. Besides, the “Nrf2, Keap-1, HO-1, NQO1, GSH-PX and SOD expression in the kidneys” value in data set [11] (lycopene treatment) is “reversed the expression of these proteins”. In addition, in [1] (AAI plus LYC intervention, immunofluorescence), the NF-κB-P65 nuclear expression result is “significantly decreased”. Moreover, the “expression of NF-κB-p65, TNF-α, IL-6, IkB and IL-12” value in data set [1] (AAI plus LYC treatment) is listed as “reversed the expression of these proteins”. The “expression of IL-1β in the cells” value in data set [1] (LYC treatment vs AAI group, immunofluorescence) is on record as “significantly decreased”. The “expression of Bax, Cleaved-Caspase3, Cleaved-Caspase9, Bcl-2, Caspase-3, and Caspase-9” value in data set [2] (AAI plus LYC intervention, Western-blot and RT-PCR) is recorded as “reversed the expression of these proteins”. Besides, in data set [2] (AAI plus LYC intervention, flow cytometry), the “number of apoptotic cells” value was “significantly decreased”. Further, in data set [2] (AAI plus LYC intervention, transmission electron microscopy), the cellular mitochondrial damage entry is listed as “significantly reduced”. In [3] (AAN mice after lycopene intervention), the “damaged renal tissue (HE and PAS staining)” value was “significant improvement”. The body weight result in [3] (AAN mice, AL20 group (LYC 20 mg/kg/d + AAI 10 mg/kg/day, 28 days)) is listed as “increased”. Moreover, the “renal tubular structure (HE and PAS staining)” value in data set [3] (mice, LYC group (LYC 20 mg/kg/d alone)) is on record as “intact without signs of lesions”. Further, in [4] (AAN mice after LYC intervention), the “degree of renal fibrosis (MASSON staining)” value is “alleviated”. Further, the “expression of TNF-α, IL-6, IL-10 and IL-12 in the kidneys” value in [4] (AAN mice, LYC 5 and 20 mg/kg/d, Western-blot, RT-PCR, ELISA) is listed as “reversed the expression of these genes in a dose-dependent manner”. Moreover, in [12], the “time at which lycopene is most abundant in the kidney” value is 6 to 8 h. The Nrf2 intranuclear expression entry in data set [5] (AAI plus LYC intervention, dose-dependent) is given as “significant increase”. Moreover, in [5] (AAI plus LYC intervention, dose-dependent, DCFH-DA), the “content of ROS” value is recorded as “significant decrease”. Also, in [6] (AAI + lycopene vs AAI alone), the “content of AAI in the kidney of rats fed with lycopene compared with AAI alone” value is listed as “no significant difference”. For the same compound, in [7] (AAN mice), the “expression of AAI-induced lipid peroxidation product (MDA)” value is reported as “significantly decreased”; the “expression of antioxidant enzyme systems (T-AOC, SOD, and GSH-PX)” value is recorded as “increased”. In addition, in data set [7] (AAN mice, serum, ELISA), the “expression levels of KIM-1 and NGAL induced by AAI” value was “significantly reduced”. Also, the “Cr and BUN levels in the serum” value in data set [7] (LYC group) is reported as “significantly lower”. In data set [9] (LYC 5 μM, 10 μM together with AAI, 24 h, dose-dependent), the cell viability result is reported as “increased”. Also, the “time of highest lycopene content in the kidney” value in [13] is 6 h. The “lycopene content in the kidney after 24 h” value in data set [13] (24 h) was around 0.
Take `Cc1ccccc1C(=O)N1CCc2cc(-c3nc(NC(=O)Cc4ccc5c(c4)OCO5)sc3C)ccc21` [ML385]: in data set [1] (ML385 5 μM, AAI 40 μM, LYC), the “effect of LYC on NF-κB, TNF-α, Bax, Cleaved-Caspase-3 and BCL-2 expression when ML385 was added” value was “significantly reduced or even ineffective”. The “effect of LYC on apoptosis (DAPI staining) after the addition of ML385” value in data set [2] (AAI, LYC, ML385) is “the effect of LYC was inhibited”.

(Values after paper PMC9530962 (Redox Biology, 2022).)
